Active and inactive are the calls of the source. The calls are words filed in the database; no cut-off is given here.
Legend:
[1] = Inhibition of L-rhamnosidase (unknown origin)
RAW264.7 [2] = assay: Antiinflammatory activity in mouse RAW264.7 cells assessed as inhibition of LPS-induced NO production at 100 uM preincubated for 1 hr followed by LPS stimulation measured after 20 hrs by Griess assay; assay type: functional, cell-based
Summary of the method: (§1)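 RAW 264.7 cells in DMEM with 10% FBS, penicillin/streptomycin, 2 mM L-glutamine and 1 mM nonessential amino acids, seeded at 4 × 10^5 cells/well, settled 4 h at 37 °C, 5% CO2. Compounds in 0.1% DMSO (final 0.1–100 μM) added 1 h before LPS (5 μg/mL solution). After a further 20 h, supernatant mixed 1:1 with Griess reagent for 5 min, A540 read. At least triplicate; indomethacin as reference.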

[3] = Cytotoxicity against mouse RAW264.7 cells assessed as inhibition of cell viability at 100 uM by MTT assay; assay type: cell-based; conditions: read-out: INH
Summary of the method: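 Same RAW 264.7 culture and plating as the nitrite assay: compounds in 0.1% DMSO added 1 h before LPS (5 μg/mL solution), then 20 h incubation. Viability read by standard MTT assay. At least triplicate.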

RAW264.7 [4] = assay: Antiinflammatory activity in mouse RAW264.7 cells assessed as inhibition of LPS-induced iNOS overexpression at 5 uM after 24 hrs by Western blot analysis; assay type: functional, cell-based
Summary of the method: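 RAW 264.7 cells pretreated with 5 μg/mL LPS or solvent, then exposed to 5 μM compound for 24 h. Lysed in cold buffer with 1% PMSF; protein by Bradford, 25 μg run on SDS-PAGE, blotted to nitrocellulose, blocked in 5% milk/TBS-Tween 60 min. Anti-iNOS overnight at 4 °C, HRP secondary 1 h, ECL on film; densitometry normalized to β-actin. Mean ± SD, n = 3–5.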

RAW264.7 [5] = assay: Antiinflammatory activity in mouse RAW264.7 cells assessed as inhibition of LPS-induced NO production preincubated for 1 hr followed by LPS stimulation measured after 20 hrs by Griess assay; assay type: functional, cell-based; summary of the method: as §1

O[C@@H]1[C@@H]2[C@@H](O)CCCN2C[C@@H]1O
Ki [1]: 0.45 µM

CC(=O)[C@H]1[C@@H]2CC[C@H]3C[C@@H](C)[C@](O)(c4ccccc4)[C@H](C[C@@]1(C)O)N32
inhibition (RAW264.7 [2]): inactive | cytotoxicity at 100 µM [3]: < 10%

C[C@H]1C[C@H]2CCCN2[C@@H](CC(=O)C[C@@H]2N3CCC[C@@H]3C[C@H](C)[C@@]2(O)c2ccccc2)[C@]1(O)c1ccccc1
inhibition (RAW264.7 [4]): Active | IC50 (RAW264.7 [5]): 3.6 µM

C[C@@H]1C[C@@H]2CCCN2[C@H](CC(=O)C[C@H]2N3CCC[C@H]3C[C@@H](C)[C@]2(O)c2ccccc2)[C@@]1(O)c1ccccc1
inhibition (RAW264.7 [4]): inactive | IC50 (RAW264.7 [5]): 22.8 µM

CC1CC2CCCN2C(CC(=O)CC2N3CCCC3CC(C)C2(O)c2ccccc2)C1(O)c1ccccc1 (racemic)
inhibition (RAW264.7 [4]): inactive | IC50 (RAW264.7 [5]): 14.7 µM | cytotoxicity at 100 µM [3]: < 10%

CC(=O)CCCC[C@H]1C[C@@H](C)[C@@](O)(c2ccccc2)CN1
IC50 (RAW264.7 [5]): 27.6 µM | cytotoxicity at 100 µM [3]: < 10%

Source: ChEMBL document CHEMBL3785082, “(±)-Homocrepidine A, a Pair of Anti-inflammatory Enantiomeric Octahydroindolizine Alkaloid Dimers from Dendrobium crepidatum” (J Nat Prod, 2016)
